This is a sample that favours compounds with a hit; in the whole collection about 2.6% have one here.
Exocytosis inh – lytic granule exocytosis inhibition. TALL-104 LAMP-1 surface exposure, flow cytometry; cells stimulated with thapsigargin and PMA. inhibition, % at 10 µM. hit rate 0.66% among 360,000;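 active means inhibition above about 55%, limit read from the data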
MC4R antag cAMP – antagonists of human melanocortin 4 receptor (MC4R); P32245; MC4R-expressing cells, MTII-stimulated cAMP, LANCE TR-FRET; inhibition, % at 6.5 µM; hit rate 0.48% among 360,000; AID 540295;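 active means inhibition above its plate's cutoff, the mean of tested wells on that plate plus 3 SD, cut at about 29% in these data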
Target sequence (P32245 whole entry, looked up): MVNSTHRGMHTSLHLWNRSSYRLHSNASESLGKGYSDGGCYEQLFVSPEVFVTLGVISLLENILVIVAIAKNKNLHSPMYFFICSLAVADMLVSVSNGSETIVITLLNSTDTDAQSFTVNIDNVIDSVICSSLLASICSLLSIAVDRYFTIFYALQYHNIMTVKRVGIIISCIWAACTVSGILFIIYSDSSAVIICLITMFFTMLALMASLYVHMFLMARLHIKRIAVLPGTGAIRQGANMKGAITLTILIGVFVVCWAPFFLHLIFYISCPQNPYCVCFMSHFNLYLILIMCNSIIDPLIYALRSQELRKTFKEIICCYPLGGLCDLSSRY
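system = U2OS cells with stable human MC4R expression | also added = Melanotan II challenge after compound preincubation | dosing = one concentration, 6.5 µM nominal | incubation = compound 30 min, challenge 1 h, detection 1 h | measured by = TR-FRET with Eu-cAMP and labeled anti-cAMP, 671 nm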
MC4R ag barr – human MC4R agonism via beta-arrestin; P32245; U2OS MC4R beta-arrestin complementation, luminescence; percent of melanotan II response, DMSO zero; activation, % at 8.9 µM; hit rate 0.98% among 360,000; AID 540308;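 active means activation above a per-plate cutoff, the mean activation of sample wells on that plate plus 3 SD, cut at about 8% in these data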
TbMetRS inhib – Trypanosoma brucei MetRS inhibition; inhibition, % at 11.9 µM; purified T. brucei MetRS, ATP depletion, Kinase-Glo luminescence; hit rate 0.4% among 360,000;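 active means inhibition above a per-plate cutoff of the control wells' mean inhibition plus 3 SD, cut at about 5.5% in these data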
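Material: parasite MetRS enzyme / Replication: singlicate, one well per compound / Signal: luminescence of leftover ATP / Schedule: 2 h aminoacylation at 25 °C after 15 min preincubation / Medium: HEPES-MgCl2-KCl buffer plus DTT, spermine, BSA, pyrophosphatase / Doses: 11.9 µM single point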
ABCB6 inh MLPCN – human ABCB6 transporter inhibition; hit rate 0.19% among 360,000; Q9NP58; K562-ABCB6 porphyrin accumulation, flow cytometry, 1 h; hits give low values; AID 602162; fluorescence ratio to DMSO, % at 10 µM;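 active means fluorescence ratio to DMSO below 75%, the collection mean minus 3 SD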;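 further: signal is porphyrin accumulated inside mitochondria; lower ratio means ABCB6 inhibition with less porphyrin fluorescence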
iPSC survival up – enhancers of human iPSC single-cell survival; hit rate 0.044% among 360,000; hiPSC single-cell survival, ATPlite luminescence; 100% = ROCK inhibitor wells, 0% = DMSO; survival enhancement, % at 20 µM; in the data active means survival enhancement above about 18%;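 further: cells exposed to compounds for 16 hours before the ATP read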
Of the large screens only hits and unclear results are named; the others gave an inactive call.

O=C(Nn1c(COc2ccccc2)nc2ccccc2c1=O)C(Cl)(Cl)Cl	Exocytosis inh 79
CC1CCc2c(sc3nc(C(C)(C)C)nc(N4CCN(C(=O)CCl)CC4)c23)C1 (stereo unspecified)	MC4R ag barr 19
CN1CCN(c2ccc(NC(=S)NC(=O)/C=C/c3ccco3)cc2)CC1	Exocytosis inh 57
O=C(O)CC12CC3CC(C1)CC(n1ncc(NCc4ccccc4)c(Cl)c1=O)(C3)C2	none
Cc1cccc(CN2C(=O)N/C(=C/c3ccc(C)s3)C2=O)c1	MC4R ag barr 9.2
Nc1ccccc1SCc1c(Cl)cccc1Cl	MC4R ag barr 8.5
CCN(C(=O)c1ccc(S(=O)(=O)N2CCOCC2)cc1)C1CCS(=O)(=O)C1 (stereo unspecified)	none
Cc1c(C(c2ccc(C(=O)O)cc2)c2c(C)n(C)n(-c3ccccc3)c2=O)c(=O)n(-c2ccccc2)n1C	none
O=C1[C@@H]2Cc3c([nH]c4ccccc34)C(c3ccc(Cl)cc3)N2C(=O)CN1CCO (stereo partly specified)	TbMetRS inhib 6.0
c1ccc(C2(CN3CCNC[C@@H]3CC3CCCCC3)CC2)cc1	none
Cn1c(SCC(=O)c2ccc3c(c2)NC(=O)CO3)nc2ccccc21	MC4R ag barr 14
Cc1cc[n+](-c2nc3ccccc3nc2[N-]S(=O)(=O)c2cccs2)cc1C	none
CC(=O)Nc1cc2c3ccccc3ccc2c2ccccc12	ABCB6 inh MLPCN 74
Cc1cccc(OCCC(=O)Nc2ccc(F)c(Cl)c2)c1	MC4R ag barr 8.9
CC(C)OC(=O)c1sc2nc(-c3ccccc3)ccc2c1N	MC4R ag barr 9.5
CCNc1nc(NCC)nc(N(CC)C(N)=S)n1	none
COc1cc(/C=C(/C#N)c2nc3ccccc3[nH]2)ccc1Oc1ncccc1[N+](=O)[O-]	MC4R ag barr 14
O=C(CN1CCN(C(=O)c2cccc(S(=O)(=O)N3CCCC3)c2)CC1)Nc1ccc(F)cc1	none
CCOC(=O)[C@H]1[C@H]2COc3cc(OC)ccc3[C@@H]2N2C(=O)N(c3cccc(F)c3)C(=O)[C@@]12C	none
CC(=O)c1cccc(NC(=O)C(C)OC(=O)c2ccc(Br)o2)c1 (stereo unspecified)	none
CCCCCCCCNS(=O)(=O)CCNCc1ccccc1	none
CCN1/C(=C2/SC(=S)N(NC(C)=O)C2=O)Sc2ccccc21	none
CCOC(=O)C(C(=O)OCC)c1cc(Br)c2noc3c2c1C(=O)c1ccccc1-3	Exocytosis inh 98
O=C(c1cc(-c2ccco2)nn1-c1cccc(Cl)c1)N1CCCCC1	MC4R antag cAMP 31
C/C(=N\NC(N)=S)C1=CCC2C3CC[C@H]4CC(O)CC[C@]4(C)C3CC[C@]12C (stereo partly specified)	Exocytosis inh 56
CCC(=O)N1CCCC(C)(C(=O)Nc2ccc(OC)c(F)c2)C1 (stereo unspecified)	none
NC(=O)c1ccc(-c2nnn(CC(=O)Nc3cccc(S(=O)(=O)N4CCCC4)c3)n2)cc1	none
CC1(C(=O)Nc2cccc(C(F)(F)F)c2)Cc2c(-c3cccc(C(F)(F)F)c3)ccnc2O1 (stereo unspecified)	none
CCN(CC)c1nc(Nc2ccc([N+](=O)[O-])cc2)nc(N(CC)CC)n1	Exocytosis inh 107
O=C(COc1ccccc1[N+](=O)[O-])Nc1ccc(NC(=O)c2cc3ccccc3o2)cc1	none
COc1ccc(-n2c(-c3cc(-c4ccccc4)sc3N)n[nH]c2=S)cc1	Exocytosis inh 91
O=C(O)c1ccc(/C=C2\SC(=S)N(Nc3ccccc3)C2=O)cc1	none
COC(=O)c1ccc(NC(=O)C2CCN(C(=O)Nc3ccccc3)CC2)cc1	none
C[C@@H](NC(=O)[C@@H]1Cc2ccccc2CN1)C(=O)NC1CCCCC1	none
CC1CN(C(=O)c2cc3cc(Br)ccc3[nH]2)CC(C)O1 (stereo unspecified)	none
O=C1C=CC(=O)N1c1cccc(-c2ccccc2)c1	MC4R antag cAMP 48
O=C1OCCC1Sc1nc2ccccc2c(=O)n1-c1ccc(F)cc1 (stereo unspecified)	none
Cc1c(C(=O)NC(Cc2ccccc2)c2nc3ccccc3[nH]2)cccc1[N+](=O)[O-] (stereo unspecified)	none
O=[N+]([O-])c1cc(CN(CCO)CCO)ccc1O	none
CCc1nc2ccc(C(=O)Nc3cccc(OCC(=O)N(C)C)c3)cn2c1N(C)C(=O)c1cccc(OC)c1	none
OC(c1ccccc1)c1nc(-c2cccc(C(F)(F)F)c2)cs1 (stereo unspecified)	MC4R ag barr 9.5
Cc1cccc([C@@H](NC(=O)OC(C)(C)C)C(=O)OC(C)(C)C)c1	ABCB6 inh MLPCN 68
N=C1/C(=C/c2cccn2Cc2ccc(Cl)cc2)C(=O)N=C2SC=CN12	MC4R ag barr 9.4
CCN(CC)c1ccc(/C=N/NC(=O)c2ccc3nc[nH]c3c2)c(O)c1	Exocytosis inh 67
CC1CCCCN1C(=O)COC(=O)CNC(=O)c1ccc(Cl)cc1Cl (stereo unspecified)	none
CC(O)(CS(=O)(=O)Cc1ccc(Cl)cc1)C(=O)Nc1cccc(C(F)(F)F)c1 (stereo unspecified)	MC4R ag barr 11
O=C(C(Cl)Cl)N1CC2CCC(CC2)C1	none
Cc1ccc([N+](=O)[O-])cc1NC(=S)NC(=O)C(C)(C)C	none
Cc1cc(O)c(-c2cc(C(=O)NCc3ccc4c(c3)OCO4)[nH]n2)cc1C	ABCB6 inh MLPCN 59
Clc1ccc(N=c2ssnc2Cl)nc1	Exocytosis inh 87
COc1ccc(C2=CC(=O)C[C@H](c3ccc(OC)c(OC)c3)C2)cn1	iPSC survival up 46
CSCC[C@H](NC(=O)c1cccc([N+](=O)[O-])c1C)c1nc2ccccc2[nH]1	Exocytosis inh inconclusive
CCCCN([C@H](CO)C(C)C)S(=O)(=O)c1ccccc1Br	none
Cc1cccc(N2CCN(C(=O)c3cc(S(=O)(=O)N(C)C)ccc3N3CCCC3)CC2)c1C	none
Cc1csc2nc(SCC(=O)Nc3ccccc3F)[nH]c(=O)c12	none
Cn1cc(-c2csc(C(C)(O)c3cccc(F)c3)n2)cn1 (stereo unspecified)	none
N#Cc1ccc(/C=C\c2nccc3c2[nH]c2ccccc23)cc1	Exocytosis inh 72
CCOc1ccc(CN(C)C(=O)[C@H](Cc2ccccc2)NC(=O)OCc2ccccc2)cc1OC	Exocytosis inh 56
O=c1[nH]c(Sc2ccc([N+](=O)[O-])cc2[N+](=O)[O-])nc2ccccc12	Exocytosis inh 90
CCCc1ccc(O)c(N=Cc2cc(Br)cc(OCC)c2O)c1	MC4R ag barr 12
